ChEMBL document CHEMBL2417369, “Synthesis and evaluation of heteroaryl substituted diazaspirocycles as scaffolds to probe the ATP-binding site of protein kinases” (Bioorg Med Chem, 2013)

What was measured:
Homo sapiens = species on record: Homo sapiens; assay: Inhibition of DYRK1 (unknown origin) at 30 uM by microfluidic mobility shift assay relative to control
Summary of the method: (§1)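 Single-point screen at 30 µM test compound across a 24-kinase panel in a microfluidic assay format. ATP was set near each enzyme's Km,[ATP]. […] The pan-AGC inhibitor H-89 served as an internal control on every assay plate.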

[1] = target: Cyclin-dependent kinase 2 (Homo sapiens) (UniProt P24941); assay: Inhibition of CDK2 (unknown origin) at 30 uM by microfluidic mobility shift assay relative to control; summary of the method: as §1
[2] = target: Fibroblast growth factor receptor 2 (Homo sapiens) (UniProt P21802); assay: Inhibition of FGFR2 (unknown origin) at 30 uM by microfluidic mobility shift assay relative to control; summary of the method: as §1
Chain of Fibroblast growth factor receptor 2 (Homo sapiens) (P21802 22-821 limits assumed): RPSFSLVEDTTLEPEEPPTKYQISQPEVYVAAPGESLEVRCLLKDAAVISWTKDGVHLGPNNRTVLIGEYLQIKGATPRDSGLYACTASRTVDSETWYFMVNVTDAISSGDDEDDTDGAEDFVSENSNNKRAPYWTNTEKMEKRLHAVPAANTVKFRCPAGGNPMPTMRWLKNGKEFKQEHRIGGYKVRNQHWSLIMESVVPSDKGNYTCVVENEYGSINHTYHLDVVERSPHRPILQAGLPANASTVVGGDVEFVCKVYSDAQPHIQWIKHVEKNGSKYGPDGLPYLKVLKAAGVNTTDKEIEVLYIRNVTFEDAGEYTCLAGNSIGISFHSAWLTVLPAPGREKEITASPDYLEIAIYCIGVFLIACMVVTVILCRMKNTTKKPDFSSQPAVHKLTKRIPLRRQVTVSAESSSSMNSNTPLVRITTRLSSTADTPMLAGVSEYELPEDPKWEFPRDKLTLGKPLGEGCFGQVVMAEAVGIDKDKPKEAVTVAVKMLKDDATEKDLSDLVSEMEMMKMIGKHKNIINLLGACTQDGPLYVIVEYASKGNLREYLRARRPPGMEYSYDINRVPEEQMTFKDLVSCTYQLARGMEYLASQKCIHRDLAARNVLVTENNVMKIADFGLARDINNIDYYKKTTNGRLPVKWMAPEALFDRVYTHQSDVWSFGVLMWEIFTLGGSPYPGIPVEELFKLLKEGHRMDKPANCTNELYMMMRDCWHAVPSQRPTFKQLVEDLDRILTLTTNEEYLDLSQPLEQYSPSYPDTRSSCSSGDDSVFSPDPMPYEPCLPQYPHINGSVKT

[3] = target: Ribosomal protein S6 kinase alpha-2 (Homo sapiens) (UniProt Q15349); assay: Inhibition of RSK3 (unknown origin) at 30 uM by microfluidic mobility shift assay relative to control
Chain of Ribosomal protein S6 kinase alpha-2 (Homo sapiens) (Q15349 whole entry): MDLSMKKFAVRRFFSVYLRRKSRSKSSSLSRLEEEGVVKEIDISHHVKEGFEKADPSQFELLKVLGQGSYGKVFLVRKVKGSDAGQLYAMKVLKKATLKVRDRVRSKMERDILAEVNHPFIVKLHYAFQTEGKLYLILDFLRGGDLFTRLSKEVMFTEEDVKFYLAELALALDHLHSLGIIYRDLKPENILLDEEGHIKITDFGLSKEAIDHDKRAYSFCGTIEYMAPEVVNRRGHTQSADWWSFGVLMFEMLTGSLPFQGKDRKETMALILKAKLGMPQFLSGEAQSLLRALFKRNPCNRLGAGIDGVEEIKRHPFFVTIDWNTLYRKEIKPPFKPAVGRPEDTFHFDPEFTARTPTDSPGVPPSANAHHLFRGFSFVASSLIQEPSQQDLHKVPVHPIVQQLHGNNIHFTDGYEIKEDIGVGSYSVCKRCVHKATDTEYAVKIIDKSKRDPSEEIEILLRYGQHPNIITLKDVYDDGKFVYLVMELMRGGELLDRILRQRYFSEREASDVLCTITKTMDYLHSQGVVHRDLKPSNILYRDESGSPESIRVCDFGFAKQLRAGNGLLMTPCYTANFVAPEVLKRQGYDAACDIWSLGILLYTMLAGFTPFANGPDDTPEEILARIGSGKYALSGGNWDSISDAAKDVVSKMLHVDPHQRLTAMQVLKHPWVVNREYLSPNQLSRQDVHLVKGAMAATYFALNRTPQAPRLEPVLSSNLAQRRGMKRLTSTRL
Summary of the method: (§2)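 Single-point screen against a 24-kinase panel in a commercial microfluidic assay format. Compounds were tested at 30 µM, with ATP at approximately the Km,[ATP] of each enzyme. H-89 was included on each assay plate as an internal control.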

[4] = target: T1, Serine/threonine-protein kinase Nek2 (Homo sapiens) (UniProt P51955); assay: Inhibition of NEK2 (unknown origin) at 30 uM by microfluidic mobility shift assay relative to control; summary of the method: as §1
T1 sequence (whole entry): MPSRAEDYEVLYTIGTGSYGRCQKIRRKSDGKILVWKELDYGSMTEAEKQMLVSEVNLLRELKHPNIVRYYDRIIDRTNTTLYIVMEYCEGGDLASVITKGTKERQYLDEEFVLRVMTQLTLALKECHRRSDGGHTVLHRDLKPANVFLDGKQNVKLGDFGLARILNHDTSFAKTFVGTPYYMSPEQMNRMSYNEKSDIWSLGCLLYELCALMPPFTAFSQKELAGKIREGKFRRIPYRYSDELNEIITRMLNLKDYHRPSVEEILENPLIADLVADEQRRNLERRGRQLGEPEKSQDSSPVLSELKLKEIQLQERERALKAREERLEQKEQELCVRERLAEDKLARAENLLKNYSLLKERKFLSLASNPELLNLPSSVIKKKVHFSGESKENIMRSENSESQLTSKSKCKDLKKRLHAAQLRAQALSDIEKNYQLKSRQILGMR

[5] = target: T2, Mitogen-activated protein kinase 13 (Homo sapiens) (UniProt O15264); assay: Inhibition of p38delta (unknown origin) at 30 uM by microfluidic mobility shift assay relative to control; summary of the method: as §2
T2 sequence (whole entry): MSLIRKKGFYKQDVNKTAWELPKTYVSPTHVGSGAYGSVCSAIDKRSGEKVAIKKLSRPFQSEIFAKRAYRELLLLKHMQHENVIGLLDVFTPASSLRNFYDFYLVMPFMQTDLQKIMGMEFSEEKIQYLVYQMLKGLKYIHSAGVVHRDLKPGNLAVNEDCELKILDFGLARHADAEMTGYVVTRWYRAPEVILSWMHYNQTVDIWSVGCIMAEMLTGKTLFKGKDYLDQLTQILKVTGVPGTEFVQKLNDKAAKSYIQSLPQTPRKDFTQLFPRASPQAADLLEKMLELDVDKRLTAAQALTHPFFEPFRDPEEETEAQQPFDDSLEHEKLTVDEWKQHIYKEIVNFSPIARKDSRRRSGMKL

[6] = target: T3, Calcium/calmodulin-dependent protein kinase type IV (Homo sapiens) (UniProt Q16566); assay: Inhibition of CAMK4 (unknown origin) at 30 uM by microfluidic mobility shift assay relative to control; summary of the method: as §1
T3 sequence (whole entry): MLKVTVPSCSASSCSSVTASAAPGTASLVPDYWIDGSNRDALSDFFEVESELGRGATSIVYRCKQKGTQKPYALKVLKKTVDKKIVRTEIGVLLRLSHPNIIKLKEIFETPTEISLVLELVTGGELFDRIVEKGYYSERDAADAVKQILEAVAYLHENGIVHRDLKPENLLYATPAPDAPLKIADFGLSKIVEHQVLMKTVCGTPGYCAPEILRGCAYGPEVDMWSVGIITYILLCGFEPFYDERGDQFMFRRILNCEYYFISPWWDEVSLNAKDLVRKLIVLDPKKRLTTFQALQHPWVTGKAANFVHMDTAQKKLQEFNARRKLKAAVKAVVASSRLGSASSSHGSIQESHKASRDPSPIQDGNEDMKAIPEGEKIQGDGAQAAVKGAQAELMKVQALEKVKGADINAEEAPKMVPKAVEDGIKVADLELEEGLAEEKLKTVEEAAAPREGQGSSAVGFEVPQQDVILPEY

[7] = target: Protein kinase C gamma type (Homo sapiens) (UniProt P05129); assay: Inhibition of PKCgamma (unknown origin) at 30 uM by microfluidic mobility shift assay relative to control; summary of the method: as §2
[8] = target: Rho-associated protein kinase 2 (Homo sapiens) (UniProt O75116); assay: Inhibition of ROCK2 (unknown origin) at 30 uM by microfluidic mobility shift assay relative to control; summary of the method: as §2
Chain of Rho-associated protein kinase 2 (Homo sapiens) (O75116 whole entry, looked up): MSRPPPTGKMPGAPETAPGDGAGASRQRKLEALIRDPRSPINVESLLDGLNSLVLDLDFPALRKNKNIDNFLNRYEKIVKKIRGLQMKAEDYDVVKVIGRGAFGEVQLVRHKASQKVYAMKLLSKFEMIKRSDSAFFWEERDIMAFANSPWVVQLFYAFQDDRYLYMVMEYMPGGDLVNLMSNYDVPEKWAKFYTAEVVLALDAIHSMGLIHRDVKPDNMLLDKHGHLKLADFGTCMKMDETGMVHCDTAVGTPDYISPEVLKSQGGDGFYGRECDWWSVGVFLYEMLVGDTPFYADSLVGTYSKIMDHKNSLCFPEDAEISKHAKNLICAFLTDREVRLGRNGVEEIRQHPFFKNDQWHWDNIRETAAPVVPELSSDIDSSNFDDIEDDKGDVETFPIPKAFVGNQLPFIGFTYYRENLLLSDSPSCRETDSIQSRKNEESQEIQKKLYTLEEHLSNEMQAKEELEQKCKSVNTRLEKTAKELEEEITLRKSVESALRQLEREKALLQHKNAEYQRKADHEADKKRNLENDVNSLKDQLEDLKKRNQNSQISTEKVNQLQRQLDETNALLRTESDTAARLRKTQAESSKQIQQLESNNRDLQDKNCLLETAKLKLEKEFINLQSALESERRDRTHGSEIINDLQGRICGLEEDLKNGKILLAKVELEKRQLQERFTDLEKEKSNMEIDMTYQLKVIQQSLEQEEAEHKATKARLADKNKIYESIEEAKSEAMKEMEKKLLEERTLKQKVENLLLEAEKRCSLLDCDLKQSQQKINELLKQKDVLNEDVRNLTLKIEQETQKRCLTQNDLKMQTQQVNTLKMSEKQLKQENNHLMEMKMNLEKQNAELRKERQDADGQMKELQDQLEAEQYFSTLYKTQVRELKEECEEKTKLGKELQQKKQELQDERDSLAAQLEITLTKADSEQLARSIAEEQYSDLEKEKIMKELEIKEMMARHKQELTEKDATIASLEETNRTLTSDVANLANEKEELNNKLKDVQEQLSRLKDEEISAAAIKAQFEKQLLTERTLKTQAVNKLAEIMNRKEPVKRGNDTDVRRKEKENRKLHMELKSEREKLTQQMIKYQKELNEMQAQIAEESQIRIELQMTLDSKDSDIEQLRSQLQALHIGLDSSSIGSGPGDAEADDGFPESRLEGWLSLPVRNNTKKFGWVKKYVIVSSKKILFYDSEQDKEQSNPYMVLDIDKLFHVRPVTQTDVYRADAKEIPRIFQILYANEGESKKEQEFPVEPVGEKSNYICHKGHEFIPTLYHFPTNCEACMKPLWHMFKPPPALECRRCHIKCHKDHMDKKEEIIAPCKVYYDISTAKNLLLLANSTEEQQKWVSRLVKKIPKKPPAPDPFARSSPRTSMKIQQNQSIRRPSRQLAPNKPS

[9] = target: Serine/threonine-protein kinase PAK 2 (Homo sapiens) (UniProt Q13177); assay: Inhibition of PAK2 (unknown origin) at 30 uM by microfluidic mobility shift assay relative to control; summary of the method: as §1
Chain of Serine/threonine-protein kinase PAK 2 (Homo sapiens) (Q13177 whole entry): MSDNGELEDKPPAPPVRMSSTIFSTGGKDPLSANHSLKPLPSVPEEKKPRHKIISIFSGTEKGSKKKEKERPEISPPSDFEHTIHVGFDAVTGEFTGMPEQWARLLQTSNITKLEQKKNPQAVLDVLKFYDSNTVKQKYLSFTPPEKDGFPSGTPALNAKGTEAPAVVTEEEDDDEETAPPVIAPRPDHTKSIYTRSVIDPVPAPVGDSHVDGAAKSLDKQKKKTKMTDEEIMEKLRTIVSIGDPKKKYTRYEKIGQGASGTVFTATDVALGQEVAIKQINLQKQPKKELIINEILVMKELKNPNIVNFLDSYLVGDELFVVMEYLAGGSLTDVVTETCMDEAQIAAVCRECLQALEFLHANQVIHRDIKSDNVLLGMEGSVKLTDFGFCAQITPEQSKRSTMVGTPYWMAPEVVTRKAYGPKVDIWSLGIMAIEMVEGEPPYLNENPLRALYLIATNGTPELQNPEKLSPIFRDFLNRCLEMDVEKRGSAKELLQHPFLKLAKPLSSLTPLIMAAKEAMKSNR

[10] = target: Ribosomal protein S6 kinase alpha-3 (Homo sapiens) (UniProt P51812); assay: Inhibition of RSK2 (unknown origin) at 30 uM by microfluidic mobility shift assay relative to control; summary of the method: as §2
Chain of Ribosomal protein S6 kinase alpha-3 (Homo sapiens) (P51812 whole entry): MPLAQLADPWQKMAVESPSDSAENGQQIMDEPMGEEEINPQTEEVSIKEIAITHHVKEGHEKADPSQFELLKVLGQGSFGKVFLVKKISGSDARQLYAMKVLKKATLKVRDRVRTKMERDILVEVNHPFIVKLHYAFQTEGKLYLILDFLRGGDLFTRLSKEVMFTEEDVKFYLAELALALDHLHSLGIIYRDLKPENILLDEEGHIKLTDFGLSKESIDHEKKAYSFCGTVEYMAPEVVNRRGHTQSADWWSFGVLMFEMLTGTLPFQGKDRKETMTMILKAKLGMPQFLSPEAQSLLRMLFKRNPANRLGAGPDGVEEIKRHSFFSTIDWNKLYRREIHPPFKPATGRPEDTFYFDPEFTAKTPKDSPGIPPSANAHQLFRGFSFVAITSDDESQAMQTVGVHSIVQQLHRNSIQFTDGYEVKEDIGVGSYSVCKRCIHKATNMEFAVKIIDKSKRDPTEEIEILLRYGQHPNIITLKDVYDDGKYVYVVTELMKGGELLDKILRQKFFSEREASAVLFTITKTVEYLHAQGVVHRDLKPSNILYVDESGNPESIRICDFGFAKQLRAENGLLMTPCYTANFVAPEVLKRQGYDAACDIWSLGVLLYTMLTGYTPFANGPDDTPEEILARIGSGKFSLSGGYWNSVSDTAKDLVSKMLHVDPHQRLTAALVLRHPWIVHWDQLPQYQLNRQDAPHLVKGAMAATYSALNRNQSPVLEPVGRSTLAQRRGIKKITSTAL

[11] = target: T4, Serine/threonine-protein kinase BRSK1 (Homo sapiens) (UniProt Q8TDC3); assay: Inhibition of BRSK1 (unknown origin) at 30 uM by microfluidic mobility shift assay relative to control; summary of the method: as §1
T4 sequence (whole entry): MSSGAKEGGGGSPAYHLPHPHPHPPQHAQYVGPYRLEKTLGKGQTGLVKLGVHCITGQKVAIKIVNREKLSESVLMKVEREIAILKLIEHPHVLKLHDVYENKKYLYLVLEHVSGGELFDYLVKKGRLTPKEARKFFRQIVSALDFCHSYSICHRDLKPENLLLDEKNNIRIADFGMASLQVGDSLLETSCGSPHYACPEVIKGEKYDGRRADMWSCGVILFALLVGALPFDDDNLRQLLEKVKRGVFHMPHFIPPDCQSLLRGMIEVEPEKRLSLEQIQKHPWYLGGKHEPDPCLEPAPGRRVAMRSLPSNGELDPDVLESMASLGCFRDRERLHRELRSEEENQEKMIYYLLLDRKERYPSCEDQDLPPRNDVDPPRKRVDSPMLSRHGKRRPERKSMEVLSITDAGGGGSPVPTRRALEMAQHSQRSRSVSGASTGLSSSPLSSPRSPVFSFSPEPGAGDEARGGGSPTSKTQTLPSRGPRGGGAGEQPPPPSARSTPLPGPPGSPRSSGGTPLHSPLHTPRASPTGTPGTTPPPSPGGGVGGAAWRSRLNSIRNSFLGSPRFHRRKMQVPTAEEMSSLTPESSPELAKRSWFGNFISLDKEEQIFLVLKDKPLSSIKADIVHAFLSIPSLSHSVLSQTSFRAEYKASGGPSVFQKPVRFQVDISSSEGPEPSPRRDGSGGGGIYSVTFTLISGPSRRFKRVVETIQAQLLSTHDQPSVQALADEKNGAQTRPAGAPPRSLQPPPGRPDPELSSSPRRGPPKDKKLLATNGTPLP

| SMILES | inhibition (Homo sapiens) [%] | inhibition [1] [%] | inhibition [2] [%] | inhibition [3] [%] | inhibition [4] [%] | inhibition [5] [%] | inhibition [6] [%] | inhibition [7] [%] | inhibition [8] [%] | inhibition [9] [%] | inhibition [10] [%] | inhibition [11] [%] |
| --- | --- | --- | --- | --- | --- | --- | --- | --- | --- | --- | --- | --- |
| c1ccc(CC2CCC3(CCN(c4ncnc5[nH]cnc45)CC3)NC2)cc1 (racemic) | 13 | 15 | 20 | 57 | 7 | 4 | 18 | 53 | 78 | 13 | 63 | 10 |
| c1ccc(CC2CCNC3(CCN(c4ncnc5[nH]cnc45)CC3)C2)cc1 (racemic) | 7 | 21 | 18 | 91 | 11 | 23 | 14 | 86 | 98 | 19 | 94 | 16 |
| c1ccc(C2CCNC3(CCN(c4ncnc5[nH]cnc45)CC3)C2)cc1 (racemic) | 8 | 19 | 15 | 81 | 14 | 7 | 18 | 77 | 99 | 20 | 84 | 13 |
